Experimental data as given in ChEMBL document CHEMBL1125414, “A novel class of calcium-entry blockers: the 1[[4-(aminoalkoxy)phenyl]sulfonyl]indolizines” (J Med Chem, 1992).

Legend:
[1] = Displacement of [3H]nitrendipine binding to L-type calcium channel of Guinea pig cerebral cortex membranes; type: tissue-based, Cavia porcellus
Rattus norvegicus = organism: Rattus norvegicus; experiment: Molar concentration required to block [Ca2+] induced contraction of K+ depolarized rat aorta by 50%; type: functional
In short: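 Spiral strips of thoracic aorta from male Wistar rats in modified Krebs solution, 95% O2/5% CO2, 37 °C, depolarized preparation. pD2 taken as negative log molar antagonist concentration reducing maximal contraction by 50%.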

SMILES	IC50 [1] [µM]	IC50 (Rattus norvegicus) [µM]
CCCCN(CCCC)CCOc1ccc(S(=O)(=O)c2c(CC)cn3ccccc23)cc1	0.033	0.0722
CCCCN(CCCC)CCCOc1ccc(S(=O)(=O)c2c(CC)cn3ccccc23)cc1	0.014	0.0313
CCCCN(CCCC)CCCOc1ccc(S(=O)(=O)c2c(C3CC3)cn3ccccc23)cc1	0.0025	0.0109
COc1ccc(NCCCOc2ccc(S(=O)(=O)c3c(C(C)C)cn4ccccc34)cc2)cc1OC	0.383	0.396
COc1ccc(CCN(C)CCCOc2ccc(S(=O)(=O)c3c(C4CC4)cn4ccccc34)cc2)cc1OC	0.00074	0.0039
COc1ccc(CCNCCCOc2ccc(S(=O)(=O)c3c(C(C)C)cn4ccccc34)cc2)cc1OC	0.0018	0.00505
CCN(CC)CCCOc1ccc(S(=O)(=O)c2c(C(C)C)cn3ccccc23)cc1	0.051	0.228
CCCN(CCC)CCCOc1ccc(S(=O)(=O)c2c(CC)cn3ccccc23)cc1	0.181	0.15
CCCCN(CCCC)CCCOc1ccc(S(=O)(=O)c2c(C)cn3ccccc23)cc1	0.069	0.162
COc1ccc(CCN(C)CCCOc2ccc(S(=O)(=O)c3c(C(C)C)cn4ccccc34)cc2)cc1OC [FANTOFARONE]	0.00061	0.0056
COc1ccc([C@@H]2Sc3ccccc3N(CCN(C)C)C(=O)[C@@H]2OC(C)=O)cc1 [DILTIAZEM]	0.059	0.303
CCCCN(CCCC)CCCCOc1ccc(S(=O)(=O)c2c(C(C)C)cn3ccccc23)cc1	0.0013	0.0202
CC(C)c1cn2ccccc2c1S(=O)(=O)c1ccc(OCCCNC(C)(C)C)cc1	0.0172	0.0418
CCCCN(CCCC)CCCCCOc1ccc(S(=O)(=O)c2c(CC)cn3ccccc23)cc1	0.02	0.0974
CC(C)c1cn2ccccc2c1S(=O)(=O)c1ccc(OCCCN(C)C)cc1	0.201	0.39
CCCCCN(CCCCC)CCCOc1ccc(S(=O)(=O)c2c(CC)cn3ccccc23)cc1	0.0063	0.0624
CCCCCCCCN(CCCCCCCC)CCCOc1ccc(S(=O)(=O)c2c(C(C)C)cn3ccccc23)cc1	0.0065	30.1
CCc1cn2ccccc2c1S(=O)(=O)c1ccc(OCCCNCCc2ccc(OC)c(OC)c2)cc1	0.0046	0.011
CCc1cn2ccccc2c1S(=O)(=O)c1ccc(OCCCN(C)CCc2ccc(OC)c(OC)c2)cc1		0.0134
CCCCc1cn2ccccc2c1S(=O)(=O)c1ccc(OCCCN(CCCC)CCCC)cc1	0.022	0.284
COc1ccc(CN(C)CCCCOc2ccc(S(=O)(=O)c3c(C(C)C)cn4ccccc34)cc2)cc1OC	0.0045	0.0146
CCCCN(CCCC)CCCOc1ccc(S(=O)(=O)c2c(CCC)cn3ccccc23)cc1	0.014	0.0543
COc1ccc(CNCCCOc2ccc(S(=O)(=O)c3c(C(C)C)cn4ccccc34)cc2)cc1OC	0.0012	0.013
CC(C)c1cn2ccccc2c1S(=O)(=O)c1ccc(OCCCN2CCC(c3ccccc3)CC2)cc1	0.0066	0.0809
CCCCN(CCCC)CCCOc1ccc(S(=O)(=O)c2c(C(C)(C)C)cn3ccccc23)cc1	0.0096	0.0519
COC(=O)C1=C(C)NC(C)=C(C(=O)OC)C1c1ccccc1[N+](=O)[O-] [NIFEDIPINE]	0.0025	0.00116

SMILES	IC50 [1] [µM]	IC50 (Rattus norvegicus) [µM]
CCCCN(CCCC)CCCOc1ccc(S(=O)(=O)c2c(-c3ccccc3)cn3ccccc23)cc1	0.156	1.62
COc1ccc(CN(C)CCCOc2ccc(S(=O)(=O)c3c(C4CC4)cn4ccccc34)cc2)cc1OC	0.0019	0.0047
CC(C)c1cn2ccccc2c1S(=O)(=O)c1ccc(OCCCN2CCN(c3ccccc3)CC2)cc1	0.014	0.205
CCCN(CCC)CCCOc1ccc(S(=O)(=O)c2c(C(C)C)cn3ccccc23)cc1		0.102
CCCN(CCC)CCCOc1ccc(S(=O)(=O)c2c(C)cn3ccccc23)cc1	0.648	0.957
COc1cc(CCNCCCOc2ccc(S(=O)(=O)c3c(C(C)C)cn4ccccc34)cc2)cc(OC)c1	0.00053	0.00232
COc1ccc(CN(C)CCCOc2ccc(S(=O)(=O)c3c(C(C)C)cn4ccccc34)cc2)cc1OC	0.00062	0.00318
CCCCN(CCCOc1ccc(S(=O)(=O)c2c(C(C)C)cn3ccccc23)cc1)CCc1ccc(OC)c(OC)c1	0.00084	0.0187
CC(C)c1cn2ccccc2c1S(=O)(=O)c1ccc(OCCCNCc2ccccc2)cc1	0.0045	0.0228
CC(C)(C)NCCCOc1ccc(S(=O)(=O)c2c(C3CC3)cn3ccccc23)cc1	0.043	0.0665
CCCCN(CCCC)CCCOc1ccc(S(=O)(=O)c2c(C3CCCCC3)cn3ccccc23)cc1	0.113	4.07
COc1cc(CCN(C)CCCOc2ccc(S(=O)(=O)c3c(C(C)C)cn4ccccc34)cc2)cc(OC)c1OC	0.0006	0.00224
COc1ccc(CCN(C)CCCC(C#N)(c2ccc(OC)c(OC)c2)C(C)C)cc1OC (stereo unspecified)	0.038	0.0471
CCc1cn2ccccc2c1S(=O)(=O)c1ccc(OCCCNC(C)(C)C)cc1	0.13	0.413
COc1cccc(CCN(C)CCCOc2ccc(S(=O)(=O)c3c(C(C)C)cn4ccccc34)cc2)c1	0.0026	0.00786
CCCCCN(CCCCC)CCCOc1ccc(S(=O)(=O)c2c(C(C)C)cn3ccccc23)cc1	0.00089	0.0896
CCCCN(CCCC)CCCCOc1ccc(S(=O)(=O)c2c(CC)cn3ccccc23)cc1	0.0046	0.0333
CC(C)(C)NCCCOc1ccc(S(=O)(=O)c2c(C(C)(C)C)cn3ccccc23)cc1	0.09	0.443
COc1cc(CCN(C)CCCOc2ccc(S(=O)(=O)c3c(C(C)C)cn4ccccc34)cc2)cc(OC)c1	0.00019	0.00212
CC(C)c1cn2ccccc2c1S(=O)(=O)c1ccc(OCCCNCCc2ccccc2)cc1	0.004	0.0815
CCN(CC)CCCOc1ccc(S(=O)(=O)c2c(C)cn3ccccc23)cc1		3.39
CCc1cn2ccccc2c1S(=O)(=O)c1ccc(OCCCN2CCCCC2)cc1	0.274	0.357
CCCCN(CCCC)CCCOc1ccc(S(=O)(=O)c2c(C(C)C)cn3ccccc23)cc1	0.0021	0.0216
COc1ccc(CCN(C)CCCCOc2ccc(S(=O)(=O)c3c(C(C)C)cn4ccccc34)cc2)cc1OC	0.0023	0.0216
COc1ccc(CCN(C)CCCOc2ccc(S(=O)(=O)c3c(C(C)C)cn4ccccc34)cc2)cc1	0.0087	0.0226
CCCCc1cn2ccccc2c1S(=O)(=O)c1ccc(OCCCN(CCC)CCC)cc1	0.129	0.57
